Source: ChEMBL document CHEMBL4308914, “Discovery of potent, low-absorbable sodium-dependent glucose cotransporter 1 (SGLT1) inhibitor SGL5213 for type 2 diabetes treatment” (Bioorg Med Chem, 2019)

Tests used:
[1] = target: T1, Sodium/glucose cotransporter 2 (Homo sapiens, UniProt P31639); test: Inhibition of human SGLT2 expressed in CHOK1 cells assessed as reduction in sodium-dependent glucose uptake after 1 hr in presence of [14C]-methyl-alpha -D-glucopyranoside by microbeta counting method; assay type: cell-based
T1 sequence (P31639 whole entry): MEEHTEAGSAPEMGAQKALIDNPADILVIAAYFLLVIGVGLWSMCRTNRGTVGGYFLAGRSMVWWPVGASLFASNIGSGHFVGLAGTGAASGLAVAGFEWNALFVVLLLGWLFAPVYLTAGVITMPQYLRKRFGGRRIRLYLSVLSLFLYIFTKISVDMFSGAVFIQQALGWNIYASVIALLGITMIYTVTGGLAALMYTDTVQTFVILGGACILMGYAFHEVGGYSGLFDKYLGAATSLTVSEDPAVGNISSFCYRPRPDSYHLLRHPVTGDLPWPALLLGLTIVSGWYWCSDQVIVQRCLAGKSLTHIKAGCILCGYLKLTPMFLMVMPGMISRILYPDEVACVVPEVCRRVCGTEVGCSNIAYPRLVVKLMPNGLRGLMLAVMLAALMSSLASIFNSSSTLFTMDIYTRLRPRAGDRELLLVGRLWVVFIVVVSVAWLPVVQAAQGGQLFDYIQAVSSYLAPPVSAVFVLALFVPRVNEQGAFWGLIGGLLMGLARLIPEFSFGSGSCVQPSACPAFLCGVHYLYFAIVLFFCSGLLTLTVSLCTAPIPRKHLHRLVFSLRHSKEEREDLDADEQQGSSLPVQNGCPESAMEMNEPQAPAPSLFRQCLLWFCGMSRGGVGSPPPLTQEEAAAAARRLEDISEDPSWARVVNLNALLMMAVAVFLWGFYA
Summary of the method: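 Human SGLT2 stably expressed in CHO-K1 cells; 20 min Na-free choline pretreatment, then Na+ uptake buffer pH 7.4 with 1 mM methyl-α-D-glucopyranoside containing [14C] label plus compound, 1 h at 37 °C. Washed, NaOH lysis, scintillation counting; Na-free buffer for background. IC50 from six concentrations relative to uninhibited uptake; mean of at least two experiments.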

[2] = target: T2, Sodium/glucose cotransporter 1 (Homo sapiens, UniProt P13866); test: Inhibition of human SGLT1 expressed in CHOK1 cells assessed as reduction in sodium-dependent glucose uptake after 30 mins in presence of [14C]-methyl-alpha -D-glucopyranoside by microbeta counting method; assay type: cell-based
T2 sequence (P13866 whole entry): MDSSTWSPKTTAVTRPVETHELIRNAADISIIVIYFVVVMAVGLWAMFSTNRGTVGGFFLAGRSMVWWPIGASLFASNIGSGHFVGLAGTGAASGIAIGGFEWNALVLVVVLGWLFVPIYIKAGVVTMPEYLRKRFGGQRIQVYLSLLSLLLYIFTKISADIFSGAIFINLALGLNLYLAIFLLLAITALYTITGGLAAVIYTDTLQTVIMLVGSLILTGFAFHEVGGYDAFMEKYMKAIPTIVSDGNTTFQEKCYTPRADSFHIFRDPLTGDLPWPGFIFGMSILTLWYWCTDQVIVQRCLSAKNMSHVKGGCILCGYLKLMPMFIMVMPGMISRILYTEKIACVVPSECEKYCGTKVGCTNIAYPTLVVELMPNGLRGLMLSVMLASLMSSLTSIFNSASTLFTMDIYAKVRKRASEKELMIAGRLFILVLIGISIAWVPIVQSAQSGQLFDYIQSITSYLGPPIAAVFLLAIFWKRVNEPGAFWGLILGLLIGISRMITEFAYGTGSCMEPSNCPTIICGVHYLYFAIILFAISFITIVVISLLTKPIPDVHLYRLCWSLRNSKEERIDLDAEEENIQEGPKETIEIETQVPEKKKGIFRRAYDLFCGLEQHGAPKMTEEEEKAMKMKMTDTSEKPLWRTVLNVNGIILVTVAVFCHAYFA
Summary of the method: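 CHO-K1 cells stably expressing human SGLT1, preincubated 20 min in Na-free choline buffer (pH 7.4). Uptake buffer (140 mM NaCl, HEPES/Tris pH 7.4) with 0.1 mM methyl-α-D-glucopyranoside plus [14C] tracer and test compound, 30 min at 37 °C. Cells washed, lysed in NaOH, radioactivity counted. Choline-for-Na buffer as background. Six concentrations; IC50 vs untreated control; mean of at least two experiments.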

[3] = Permeability of the compound at pH 7.4 by PAMPA assay; assay type: ADME; details: read-out: permeability
Summary of the method: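 PAMPA at pH 7.4: filter coated with GIT-0 lipid; donor compartment holds compound in universal buffer at 25 μM or 5 μM; permeability reported as ×10⁻⁶ cm/s.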

[4] = Volume of distribution at steady sate in Sprague-Dawley rat at 0.4 mg/kg, iv; assay type: ADME, organism-based; details: in vivo, read-out: Vdss
Summary of the method: (§1)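 Fasted male SD rats, single i.v. dose in saline; tail-vein blood sampled over time, plasma analysed by LC-MS/MS. Parameters by non-compartmental analysis; mean of three animals.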

[5] = Drug uptake in Sprague-Dawley rat kidney at 0.3 mg/kg, iv administered as single dose after 72 hrs by LCMS analysis; assay type: ADME, organism-based; details: read-out: Drug uptake
Summary of the method: (§2)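 Fasted male SD rats given single i.v. dose in saline; animals euthanized at 2, 24 and 72 h, kidneys homogenized in purified water and unchanged drug measured by LC-MS/MS (ng/g tissue). Mean ± SD of three animals; 72 h level also expressed relative to 2 h value.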

[6] = Drug uptake in Sprague-Dawley rat kidney at 0.3 mg/kg, iv administered as single dose after 2 hrs by LCMS analysis; assay type: ADME, organism-based; details: read-out: Drug uptake; summary of the method: as §2
[7] = Drug excretion in bile duct cannulated Sprague-Dawley rat bile at 0.3 mg/kg, iv administered as single dose after 24 hrs by LCMS analysis; assay type: ADME, organism-based; details: read-out: Drug excretion
Summary of the method: (§3)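 Bile duct-cannulated SD rats given single i.v. dose in saline; urine and bile collected over 24 h. Unchanged drug quantified by LC-MS/MS and expressed as cumulative % of dose; mean ± SD of three animals.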

[8] = Cmax in Sprague-Dawley rat at 30 mg/kg, po; assay type: ADME, organism-based; parameters: dose 30 mg/kg, route oral; details: in vivo
Summary of the method: (§4)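 Fasted male SD rats dosed orally in 0.5% CMC Na; tail-vein plasma sampled over time and analysed by LC-MS/MS. Non-compartmental analysis; bioavailability relative to i.v. dosing in saline; mean of three animals.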

[9] = Drug excretion in bile duct cannulated Sprague-Dawley rat urine at 0.3 mg/kg, iv administered as single dose after 24 hrs by LCMS analysis; assay type: ADME, organism-based; details: read-out: Drug excretion; summary of the method: as §3
[10] = Drug uptake in Sprague-Dawley rat kidney at 0.3 mg/kg, iv administered as single dose after 24 hrs by LCMS analysis; assay type: ADME, organism-based; details: read-out: Drug uptake; summary of the method: as §2
[11] = Oral bioavailability in Sprague-Dawley rat at 30 mg/kg; assay type: ADME, organism-based; details: in vivo; summary of the method: as §4
[12] = Total clearance in Sprague-Dawley rat at 0.4 mg/kg, iv; assay type: ADME, organism-based; details: in vivo; summary of the method: as §1
[13] = Drug uptake in Sprague-Dawley rat kidney assessed as unchanged drug level at 0.3 mg/kg, iv administered as single dose after 72 hrs by LCMS analysis relative to control; assay type: ADME, organism-based; details: in vivo; summary of the method: as §2
Rattus norvegicus [14] = test: Antidiabetic activity in Sprague-Dawley rat assessed as reduction in blood glucose AUC (0 to 2 hrs) at 0.3 mg/kg, po dosed just prior to sucrose loading measured up to 120 mins by sucrose tolerance test relative to control; assay type: functional; parameters: scale not given: the % may be the effect or the level left
Rattus norvegicus [15] = test: Antidiabetic activity in Sprague-Dawley rat assessed as reduction in blood glucose AUC (0 to 2 hrs) at 0.3 to 3 mg/kg, po dosed just prior to sucrose loading measured up to 120 mins by sucrose tolerance test relative to control; assay type: functional
[16] = Half life in Sprague-Dawley rat at 0.4 mg/kg, iv; assay type: ADME, organism-based; details: in vivo; summary of the method: as §1
Rattus norvegicus [17] = test: Antidiabetic activity in Sprague-Dawley rat assessed as reduction in blood glucose AUC (0 to 2 hrs) at 1 mg/kg, po dosed just prior to sucrose loading measured up to 120 mins by sucrose tolerance test relative to control; assay type: functional; parameters: scale not given: the % may be the effect or the level left
[18] = Tmax in Sprague-Dawley rat at 30 mg/kg, po; assay type: ADME, organism-based; details: in vivo; summary of the method: as §4
Rattus norvegicus [19] = test: Antidiabetic activity in Sprague-Dawley rat assessed as reduction in blood glucose AUC (0 to 2 hrs) at 3 mg/kg, po dosed just prior to sucrose loading measured up to 120 mins by sucrose tolerance test relative to control; assay type: functional; parameters: scale not given: the % may be the effect or the level left
[20] = Gastrointestinal toxicity in Sprague-Dawley rat assessed as induction of diarrhea at 0.3 to 3 mg/kg, po dosed just prior to sucrose loading measured up to 120 mins during sucrose tolerance test relative to control; assay type: organism-based; details: in vivo, 2 h

SMILES: Cc1cc(/C=C/C(C)(C)C(=O)NC(C)(C)CO)ccc1Cc1cc([C@@H]2O[C@H](CO)[C@@H](O)[C@H](O)[C@H]2O)c(O)cc1C(C)C
- IC50 [1]: 0.069 µM
- IC50 [2]: 0.055 µM
- Papp [3]: 5 nm/s

SMILES: CC(C)c1cc(O)c([C@@H]2O[C@H](CO)[C@@H](O)[C@H](O)[C@H]2O)cc1Cc1ccc(/C=C/C(C)(C)C(=O)NC(C)(C)CO)cc1
- IC50 [1]: 0.019 µM
- IC50 [2]: 0.023 µM

SMILES: Cc1cc(/C=C/C(C)(C)C(=O)NC(C)(C)CO)ccc1Cc1cc([C@@H]2O[C@H](CO)[C@@H](O)[C@H](O)[C@H]2O)c(C)cc1C
- IC50 [1]: 0.084 µM
- IC50 [2]: 0.111 µM
- Papp [3]: 75 nm/s

SMILES: Cc1cc(/C=C/C(C)(C)C(=O)NC(C)(C)C(=O)NCC(C)(C)N)ccc1Cc1cc([C@@H]2O[C@H](CO)[C@@H](O)[C@H](O)[C@H]2O)c(O)cc1C(C)C
- Vd [4]: 0.964 L/kg
- concentration at 72 h [5]: 12.5 ng/g
- concentration at 2 h [6]: 1060 ng/g
- dose excreted at 24 h [7]: 89.8%
- Cmax [8]: 5.34 ng/mL
- dose excreted at 24 h [9]: 5.3%
- concentration at 24 h [10]: 83.8 ng/g
- bioavailability [11]: 0.09%
- clearance [12]: 3.76 L/h/kg
- Drug uptake [13]: 1.2%

SMILES: COc1cc(C(C)C)c(Cc2ccc(/C=C/C(C)(C)C(=O)NC(C)(C)C(=O)NCCN(C)C)cc2)cc1[C@@H]1O[C@H](CO)[C@@H](O)[C@H](O)[C@H]1O
- Activity (Rattus norvegicus [14]): 27.5%
- Vd [4]: 1.64 L/kg
- concentration at 72 h [5]: 29.2 ng/g
- Emax (Rattus norvegicus [15]): 50.8%
- half-life [16]: 2.39 h
- concentration at 2 h [6]: 1090 ng/g
- Activity (Rattus norvegicus [17]): 50.8%
- dose excreted at 24 h [7]: 65.1%
- Tmax [18]: 2.83 h
- Cmax [8]: 1.88 ng/mL
- dose excreted at 24 h [9]: 18.1%
- concentration at 24 h [10]: 104 ng/g
- Activity (Rattus norvegicus [19]): 45.7%
- bioavailability [11]: 0.17%
- Activity [20]: Non-Toxic
- clearance [12]: 4.02 L/h/kg
- Drug uptake [13]: 2.7%

SMILES: COc1cc(C(C)C)c(Cc2ccc(/C=C/C(C)(C)C(=O)NC(C)(C)C(=O)N3CCNCC3)cc2C)cc1[C@@H]1O[C@H](CO)[C@@H](O)[C@H](O)[C@H]1O
- IC50 [1]: 0.2 µM
- IC50 [2]: 0.034 µM

SMILES: Cc1cc(C)c([C@@H]2O[C@H](CO)[C@@H](O)[C@H](O)[C@H]2O)cc1Cc1ccc(/C=C/C(C)(C)C(=O)NC(C)(C)CO)cc1Cl
- IC50 [2]: 0.176 µM

SMILES: COc1cc(C(C)C)c(Cc2ccc(/C=C/C(C)(C)C(=O)NC(C)(C)C(=O)N3CCN(C)CC3)cc2C)cc1[C@@H]1O[C@H](CO)[C@@H](O)[C@H](O)[C@H]1O
- IC50 [1]: 0.281 µM
- IC50 [2]: 0.055 µM
